H69AR inhibit – proliferation blockers of H69AR lung cancer cells, primary screen, cell-based, human, 86K library; H69AR lung tumor viability, ATP luminescence, 72 h; active compounds read low; viability, % at 10 µM; 85,000 tested, 6% active;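 active = viability at or below 40%; inactive = viability above 40%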;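 also: multidrug resistant small cell line overexpressing MRP-1 efflux transporter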
HCT116 PTEN-null – growth suppression of PTEN-null HCT116, primary screen, cell-based, CellTiter-Glo | HCT116 PTEN-null viability, 60 h; active compounds read low | viability, % at 10 µM | 140,000 tested, 1.2% active | AID 827, 2007;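 active = viability at or below a set limit, 4 SD under the median of all tested compounds, cut at about 3.7% in these data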;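 also: PTEN knockout HCT116 line with beta catenin targeted HCT116 as companion control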
bCat KO growth – primary screen for growth suppressors in beta-catenin knockout HCT116 cells (colon tumor, human); HCT116 beta-catenin knockout viability, CellTiter-Glo, 60 h; active compounds read low; viability, % at 10 µM; 140,000 tested, 1.5% active; AID 818, 2007;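 active = viability at or under a set limit, the compound median less 4 SD, cut at about 6% in these data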
Fibroblast inh – antiproliferative effect on LL 47 fibroblasts – human, LL 47 cells, CellTiter-Glo luminescence, primary screen; LL 47 human lung fibroblast viability, ATP luminescence; active compounds read low; viability, % at 10 µM; 85,000 tested, 1.1% active;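 active = viability at or below 50% in the single dose screen; inactive = viability above 50%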;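 also: compound exposure lasted 72 h before the ATP readout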
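Test system: LL 47 human lung fibroblasts / Incubation: 72 h compound exposure at 37 °C after overnight plating / Technique: luminescent ATP detection, CellTiter-Glo / Compound dosing: 0.1% DMSO in all compound wells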
HUVEC prolif 384 – inhibitors of HUVEC proliferation, primary screen, cell-based, 384-well; CellTiter-Glo luminescence, 72 h; active compounds read low; viability, % at 10 µM (by protocol); 86,000 tested, 1.1% active; AID 648, 2007;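 active = viability at or below 30%; inactive = viability above 30%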
Hits are given with their value; . = inactive; / = not tested or not shown. The sample as a whole holds a higher share of hits than the screen did.

SMILES	H69AR inhibit	HCT116 PTEN-null	bCat KO growth	Fibroblast inh	HUVEC prolif 384
Cc1c(C(=O)NC2CCCc3ccccc32)oc2ccc(S(=O)(=O)N3CCOCC3)cc12 (stereo not drawn)	38	.	.	.	.
O=C(CSc1cn(Cc2ccccc2)c2ccccc12)N1CCOCC1	.	.	.	.	.
O=C(CSc1nc2ccc(NC(=O)CSc3nnnn3Cc3ccccc3)cc2s1)Nc1ccccc1	.	.	.	.	.
CC1CCCN(Cc2c(O)ccc3c(=O)c(-c4nc5ccccc5s4)c(N)oc23)C1 (stereo not drawn)	/	0.9	1.0	/	/
COc1ccccc1/C=C/C=N/NC(=O)c1ccncc1	/	.	.	/	/
Cc1nc(SCC#N)c2c3c(sc2n1)CCC3	.	.	.	.	.
CCc1nnc2n1N=C(c1ccc(OC)cc1)CS2	19	.	.	.	.
Cc1ccc(-c2ccccc2NC(=O)CCl)o1	0.1	.	.	.	.
O=C(Nc1ccc(F)cc1)N(Cc1cccs1)Cc1cc2cc3c(cc2[nH]c1=O)OCO3	/	.	.	/	/
COc1ccccc1NC(=O)c1ccc(-c2ccccc2F)o1	.	.	.	.	.
Cc1ccc(-n2nc(CN3CCOCC3)c(-c3ccccc3)c2N)c(C)c1	/	.	.	/	/
O=C(CSc1nc2ccccc2[nH]1)NCC1CCCO1 (stereo not drawn)	/	.	.	/	/
CCOc1cc(C)c(Cl)cc1S(=O)(=O)NCc1ccc2c(c1)OCO2	22	.	.	.	.
Cc1ccc2nc(-c3cccc(NC(=O)c4ccco4)c3)[nH]c2c1	21	.	.	/	.
CCc1ccccc1NCC(=O)Nc1ccc(Cl)c(C(F)(F)F)c1	/	.	.	/	/
COC(=O)c1ccccc1NC(=O)COC(C)=O	6.0	.	.	/	.
CC(NC(=O)c1cc(-c2ccc3c(c2)OCO3)nc2ccccc12)C(C)(C)C (stereo not drawn)	16	.	.	.	.
CCn1c(=N)n(CC(=O)C23CC4CC(CC(C4)C2)C3)c2ccccc21	29	.	.	.	3.4
O=C(CN1C(=O)c2ccccc2C1=O)c1ccccc1	.	.	.	.	.
CCCCCCc1cc2cc(-c3nnc(-c4ccccc4O)o3)c(=O)oc2cc1O	/	0.7	0.7	/	/
CCOc1ncccc1C(=O)Nc1cccc(C(=O)Nc2cccc(S(=O)(=O)CCO)c2)c1	30	.	.	.	.
CCOCCn1c(=NC(=O)c2cc(Cl)sc2Cl)sc2cc(S(N)(=O)=O)ccc21	/	.	4.9	/	/
CCC1CCCCN1CC(=O)Nc1cc(C)nn1-c1nc(C)cc(C)n1 (stereo not drawn)	19	.	.	.	.
Cc1ccc(NC(=O)Nc2nnc(CSCCOc3ccc(Cl)cc3)s2)cc1	/	.	.	/	/
O=C(c1ccccc1)N1CCN(c2ncnc3sc4c(c23)CCC4)CC1	.	.	.	.	.
SMILES	H69AR inhibit	HCT116 PTEN-null	bCat KO growth	Fibroblast inh	HUVEC prolif 384
CCn1cc(C(=O)NCc2cccs2)c(=O)c2cc(S(=O)(=O)N3CCOCC3)ccc21	.	/	/	.	.
O=C(c1cn(-c2ccccc2)nc1-c1ccncc1)n1nnc2ccccc21	8.1	/	/	/	.
COc1ccc(/C=C/C(=O)c2ccc3c4c(cccc24)CC3)cc1OC	/	.	.	/	/
CN1C(=O)/C(=C2\SC(N3CCCCCC3)=NC2=O)c2ccccc21	.	/	.	.	.
Nc1nc(NC(=O)c2ccccc2)nn1-c1ccccc1	/	.	.	/	/
Nc1nonc1C(=O)NCCNS(=O)(=O)c1ccc(F)cc1	/	.	.	/	/
CCCCOc1ccc(C(=O)N2CCC(C)CC2)cc1	.	.	.	.	.
O=C1c2[nH]nc(-c3ccccc3O)c2C(c2cccc(Cl)c2)N1CC1CCCO1 (stereo not drawn)	21	.	.	.	.
O=C(CC(c1ccccc1)c1ccccc1)Nc1ccc(Cl)cn1	17	.	.	.	.
CS(=O)(=O)c1ccc2nc(NC(=O)CCC(=O)c3cccs3)sc2c1	40	.	.	.	.
Oc1c(C(Nc2ccccn2)c2ccccn2)ccc2cccnc12 (stereo not drawn)	6.4	2.5	3.0	5.0	.
O=C(Nc1ccc(Cl)c([N+](=O)[O-])c1)c1cnccn1	/	.	.	/	/

Screens from PubChem BioAssay.
